According to ChEMBL document CHEMBL1153248, “Inhibition of Yersinia protein tyrosine phosphatase by phosphonate derivatives of calixarenes” (Bioorg Med Chem Lett, 2010):
The source made the active and inactive calls. No cut-off for these calls is given here.

System: not listed separately
Test: Selectivity for human recombinant PTPbeta over Yersinia PTP
`O=P(O)(O)Cc1cc2c(O)c(c1)Sc1cc(CP(=O)(O)O)cc(c1O)Sc1cc(CP(=O)(O)O)cc(c1O)Sc1cc(CP(=O)(O)O)cc(c1O)S2` showed a fold change (FC) of 3.

Target: not listed separately
Test: Inhibition of Yersinia PTP
In short: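 Recombinant Yop51* enzyme; p-nitrophenyl phosphate at 0.5–4.0 mM in 0.05 M BISTRIS pH 6.5 with 100 mM NaCl, 0.05% Brij-35, 0.6 vol% DMSO, 0.4 mM EDTA and 1 mM DTT. Substrate and inhibitor were preincubated 5 min at 30 °C, then enzyme was added. Initial rates were read as p-nitrophenol A410 (ε 18,300 M⁻¹ cm⁻¹). Ki came from Lineweaver–Burk analysis at several inhibitor levels, reported as mean and standard deviation.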
For `O=P(O)(O)Cc1cc2c(O)c(c1)Cc1cc(CP(=O)(O)O)cc(c1O)Cc1cc(CP(=O)(O)O)cc(c1O)Cc1cc(CP(=O)(O)O)cc(c1O)C2`, the Ki was 0.92 µM. In the case of `CCCOc1c2cccc1Cc1cc(C(P(=O)(O)O)P(=O)(O)O)cc(c1O)Cc1cccc(c1OCCC)Cc1cc(C(P(=O)(O)O)P(=O)(O)O)cc(c1O)C2`, the Ki is reported as 1.4 µM. Molecule `O=P(O)(O)Cc1cc2c(O)c(c1)Sc1cc(CP(=O)(O)O)cc(c1O)Sc1cc(CP(=O)(O)O)cc(c1O)Sc1cc(CP(=O)(O)O)cc(c1O)S2` has a Ki of 0.22 µM. With `O=P(O)(O)C(c1cc2c(O)c(c1)Cc1cc(C(P(=O)(O)O)P(=O)(O)O)cc(c1O)Cc1cc(C(P(=O)(O)O)P(=O)(O)O)cc(c1O)Cc1cc(C(P(=O)(O)O)P(=O)(O)O)cc(c1O)C2)P(=O)(O)O` the Ki was 40 µM. Work on `O=P(O)(O)C(c1ccc(O)cc1)P(=O)(O)O` yielded a Ki of 570 µM. In the case of `CCCOc1c2cccc1Cc1cc(C(P(=O)(O)O)P(=O)(O)O)cc(c1O)Cc1cccc(c1OCCC)Cc1cccc(c1O)C2`, the Ki is reported as 7.1 µM.

Target: Receptor-type tyrosine-protein phosphatase beta (Homo sapiens, UniProt P23467)
Sequence (P23467 whole entry): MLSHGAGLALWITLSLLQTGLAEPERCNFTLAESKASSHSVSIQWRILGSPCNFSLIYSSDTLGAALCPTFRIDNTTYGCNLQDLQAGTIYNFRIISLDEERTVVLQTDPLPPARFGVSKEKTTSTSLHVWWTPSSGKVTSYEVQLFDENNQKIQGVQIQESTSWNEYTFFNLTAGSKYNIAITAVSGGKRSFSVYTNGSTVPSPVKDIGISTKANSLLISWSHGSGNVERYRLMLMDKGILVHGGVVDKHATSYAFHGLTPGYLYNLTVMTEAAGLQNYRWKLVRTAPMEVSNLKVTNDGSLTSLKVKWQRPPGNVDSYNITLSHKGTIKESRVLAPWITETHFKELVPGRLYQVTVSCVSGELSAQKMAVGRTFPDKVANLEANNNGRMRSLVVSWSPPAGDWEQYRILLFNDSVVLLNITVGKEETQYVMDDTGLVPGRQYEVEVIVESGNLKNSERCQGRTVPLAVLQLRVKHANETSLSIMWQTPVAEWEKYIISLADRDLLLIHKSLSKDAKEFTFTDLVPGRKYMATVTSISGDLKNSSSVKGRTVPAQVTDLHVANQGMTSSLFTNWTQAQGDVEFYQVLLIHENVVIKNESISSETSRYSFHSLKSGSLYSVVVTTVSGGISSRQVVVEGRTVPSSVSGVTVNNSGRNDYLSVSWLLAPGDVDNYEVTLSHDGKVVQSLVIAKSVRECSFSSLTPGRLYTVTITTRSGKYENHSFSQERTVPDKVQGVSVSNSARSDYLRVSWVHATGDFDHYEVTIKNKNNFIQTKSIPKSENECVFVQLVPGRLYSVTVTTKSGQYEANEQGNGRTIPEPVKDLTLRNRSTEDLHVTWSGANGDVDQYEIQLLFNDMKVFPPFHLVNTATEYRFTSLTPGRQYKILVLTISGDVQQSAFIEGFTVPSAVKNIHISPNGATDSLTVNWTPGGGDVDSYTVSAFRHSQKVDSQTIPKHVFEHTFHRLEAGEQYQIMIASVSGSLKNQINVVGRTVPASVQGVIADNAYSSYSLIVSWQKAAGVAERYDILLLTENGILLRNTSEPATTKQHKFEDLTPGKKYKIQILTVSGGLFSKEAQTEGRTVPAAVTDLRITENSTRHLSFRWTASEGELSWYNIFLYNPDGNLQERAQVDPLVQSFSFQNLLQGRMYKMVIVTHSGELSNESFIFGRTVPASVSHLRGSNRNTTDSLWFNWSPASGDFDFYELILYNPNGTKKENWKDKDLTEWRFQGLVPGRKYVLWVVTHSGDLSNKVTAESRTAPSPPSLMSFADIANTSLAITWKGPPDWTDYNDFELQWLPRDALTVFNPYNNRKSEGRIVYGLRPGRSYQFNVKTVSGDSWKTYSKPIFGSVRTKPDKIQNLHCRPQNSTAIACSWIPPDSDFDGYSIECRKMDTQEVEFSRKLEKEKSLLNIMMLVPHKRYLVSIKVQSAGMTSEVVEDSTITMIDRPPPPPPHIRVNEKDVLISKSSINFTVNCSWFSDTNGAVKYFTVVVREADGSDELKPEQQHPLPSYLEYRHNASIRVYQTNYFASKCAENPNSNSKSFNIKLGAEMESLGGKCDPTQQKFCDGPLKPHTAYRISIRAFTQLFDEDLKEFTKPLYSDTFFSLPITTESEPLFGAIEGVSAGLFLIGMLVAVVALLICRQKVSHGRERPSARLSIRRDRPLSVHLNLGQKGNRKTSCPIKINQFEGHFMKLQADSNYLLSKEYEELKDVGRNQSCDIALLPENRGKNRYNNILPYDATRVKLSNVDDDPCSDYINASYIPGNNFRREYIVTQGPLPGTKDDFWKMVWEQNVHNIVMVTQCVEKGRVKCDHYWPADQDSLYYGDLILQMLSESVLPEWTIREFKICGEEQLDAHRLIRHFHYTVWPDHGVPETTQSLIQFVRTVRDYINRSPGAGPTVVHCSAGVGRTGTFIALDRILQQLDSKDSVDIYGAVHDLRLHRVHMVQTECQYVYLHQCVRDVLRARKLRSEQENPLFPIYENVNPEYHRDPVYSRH
Test: Inhibition of human recombinant PTPbeta
In short: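 Human recombinant PTPβ; 1 mM p-nitrophenyl phosphate preincubated 5 min at 30 °C with varying inhibitor concentrations in 0.05 M BISTRIS pH 7.0 with 100 mM NaCl, 0.05% Brij-35, 0.8 vol% DMSO and 1 mM diethylenetriamine pentaacetic acid. Enzyme was added to start the reaction and A410 was followed over time. IC50 is the concentration halving activity after 5 min. For competitive inhibition, Ki was taken as ½ IC50 at substrate equal to Km.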
`O=P(O)(O)Cc1cc2c(O)c(c1)Cc1cc(CP(=O)(O)O)cc(c1O)Cc1cc(CP(=O)(O)O)cc(c1O)Cc1cc(CP(=O)(O)O)cc(c1O)C2` showed an IC50 of 3.8 µM. Molecule `CCCOc1c2cccc1Cc1cc(C(P(=O)(O)O)P(=O)(O)O)cc(c1O)Cc1cccc(c1OCCC)Cc1cc(C(P(=O)(O)O)P(=O)(O)O)cc(c1O)C2` has an IC50 of 32 µM. Molecule `O=P(O)(O)Cc1cc2c(O)c(c1)Sc1cc(CP(=O)(O)O)cc(c1O)Sc1cc(CP(=O)(O)O)cc(c1O)Sc1cc(CP(=O)(O)O)cc(c1O)S2` has an IC50 of 0.13 µM.

Organism: Homo sapiens
Test: Inhibition of human PP1 at 50 uM
For `O=P(O)(O)Cc1cc2c(O)c(c1)Cc1cc(CP(=O)(O)O)cc(c1O)Cc1cc(CP(=O)(O)O)cc(c1O)Cc1cc(CP(=O)(O)O)cc(c1O)C2`, the Activity was “inactive”. With `CCCOc1c2cccc1Cc1cc(C(P(=O)(O)O)P(=O)(O)O)cc(c1O)Cc1cccc(c1OCCC)Cc1cc(C(P(=O)(O)O)P(=O)(O)O)cc(c1O)C2` the Activity was “inactive”. With `O=P(O)(O)Cc1cc2c(O)c(c1)Sc1cc(CP(=O)(O)O)cc(c1O)Sc1cc(CP(=O)(O)O)cc(c1O)Sc1cc(CP(=O)(O)O)cc(c1O)S2` the Activity was “inactive”.
